This is an account of results in ChEMBL document CHEMBL4325833, “Discovery of a Potent, Selective, and Brain-Penetrant Small Molecule that Activates the Orphan Receptor GPR88 and Reduces Alcohol Intake” (J Med Chem, 2018).

Structures are written as SMILES. Calls of active or inactive are those of the source. No cut-off for these calls is given here.

As usually defined, the EC50 is the concentration that produces a half-maximal response. In general, inhibition refers to the change of the read-out against control, counted positive when it falls. For orientation: Ki means the equilibrium dissociation constant of an inhibitor or competing ligand from its target.

Data set [1] addresses G protein-coupled receptor 88 (Homo sapiens, UniProt Q9GZN0).
The species entered for data set [2] is Mus musculus. Nature of the data set: Increase in [35S]-GTPgammaS binding in GPR88 knocked out mouse striatal membranes at 100 uM after 1 hr by liquid scintillation counting. It counts as functional, cell membranes. The note with it: Striatal membrane. The gist of the method: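 Striata from GPR88 KO mice. Membranes made by sucrose homogenization and differential centrifugation (2500g, then 23000g). 2 µg protein per well incubated 1 h at 25 °C with 0.1 nM [35S]-GTPγS and GDP. Nonspecific binding taken with 10 µM GTPγS. Read by liquid scintillation counting, expressed as % above basal. Two independent experiments in triplicate.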
On the technique in general: GTPγS resists hydrolysis and so accumulates on activated G proteins.

The target in data set [3] is KOR (kappa-type opioid receptor) (Homo sapiens, UniProt P41145). Nature of the data set: Binding affinity to human full length KOR assessed as reduction in radioligand binding at 10 uM after 60 mins by scintillation counting relative to control. Summed up: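 Outsourced radioligand binding screen, one of 38 GPCR, ion channel and transporter targets, run to the provider's standard protocols. Test concentration was a single 10 µM. Percent inhibition of radioligand binding is the average of two determinations.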

The test system of data set [4] is Rattus norvegicus. Nature of the data set: Decrease in alcohol self administration in Long-Evans rat assessed as reduction in alcohol lever responses at 5 to 20 mg/kg, ip administered 30 mins prior to a self-administration session. The format is functional, organism-based.
Data set [5] concerns VMAT. Nature of the data set: Displacement of [3H]-dihydrotetrabenazine from VMAT in human platelet cell membranes at 10 uM after 60 mins by scintillation counting relative to control. The note with it: probe [3H]-dihydrotetrabenazine. The gist of the method:
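Radioligand binding screen run by Eurofins PanLabs under their standard protocols, single concentration 10 μM. Percent inhibition of radioligand binding is the average of two determinations.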

Data set [6] in a line: Displacement of [3H]-dihydrotetrabenazine from VMAT in human platelet cell membranes after 60 mins by scintillation counting. The gist of the method: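 VMAT affinity follow-up run by Eurofins PanLabs under their standard protocols. Full concentration–displacement curves were run in duplicate. IC50 came from nonlinear regression and was converted to Ki by Cheng–Prusoff, using the radioligand concentration and historical Kd of the ligand.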

The target in data set [7] is G protein-coupled receptor 88 (Mus musculus, UniProt Q9EPB7). Nature of the data set: Agonist activity at GPR88 in wild type mouse striatal membranes assessed as increase in [35S]-GTPgammaS binding after 1 hr by liquid scintillation counting. The format is functional, cell membranes, Striatum, Membrane.
Data set [8] is filed under the species Mus musculus. Nature of the data set: Increase in [35S]-GTPgammaS binding in GPR88 knocked out mouse striatal membranes at 10 uM after 1 hr by liquid scintillation counting. It counts as functional, cell membranes. The conditions noted are these: Striatal membrane.

G protein-coupled receptor 88 (Homo sapiens, UniProt Q9GZN0), sequence (Q9GZN0 whole entry): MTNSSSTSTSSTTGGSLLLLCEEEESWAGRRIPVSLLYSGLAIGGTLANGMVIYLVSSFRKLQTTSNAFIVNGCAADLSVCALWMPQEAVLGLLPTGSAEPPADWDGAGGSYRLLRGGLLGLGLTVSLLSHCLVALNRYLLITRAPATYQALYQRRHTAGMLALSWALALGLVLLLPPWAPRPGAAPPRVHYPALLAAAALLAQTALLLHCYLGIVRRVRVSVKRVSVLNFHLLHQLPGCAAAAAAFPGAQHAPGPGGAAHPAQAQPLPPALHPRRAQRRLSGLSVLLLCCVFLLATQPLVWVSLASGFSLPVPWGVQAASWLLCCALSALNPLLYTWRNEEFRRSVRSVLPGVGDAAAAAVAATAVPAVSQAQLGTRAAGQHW
KOR (kappa-type opioid receptor), sequence (P41145 whole entry): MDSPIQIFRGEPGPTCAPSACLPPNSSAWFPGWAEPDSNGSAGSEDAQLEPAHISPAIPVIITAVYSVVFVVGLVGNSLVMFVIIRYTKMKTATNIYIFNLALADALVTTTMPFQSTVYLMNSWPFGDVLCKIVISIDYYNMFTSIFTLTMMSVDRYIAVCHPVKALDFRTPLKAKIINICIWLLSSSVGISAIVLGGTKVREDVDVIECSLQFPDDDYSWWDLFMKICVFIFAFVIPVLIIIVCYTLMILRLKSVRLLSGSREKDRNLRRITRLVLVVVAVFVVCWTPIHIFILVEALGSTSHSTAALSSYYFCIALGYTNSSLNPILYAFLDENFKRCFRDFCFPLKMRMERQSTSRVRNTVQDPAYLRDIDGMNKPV
G protein-coupled receptor 88 (Mus musculus, UniProt Q9EPB7), sequence (Q9EPB7 whole entry): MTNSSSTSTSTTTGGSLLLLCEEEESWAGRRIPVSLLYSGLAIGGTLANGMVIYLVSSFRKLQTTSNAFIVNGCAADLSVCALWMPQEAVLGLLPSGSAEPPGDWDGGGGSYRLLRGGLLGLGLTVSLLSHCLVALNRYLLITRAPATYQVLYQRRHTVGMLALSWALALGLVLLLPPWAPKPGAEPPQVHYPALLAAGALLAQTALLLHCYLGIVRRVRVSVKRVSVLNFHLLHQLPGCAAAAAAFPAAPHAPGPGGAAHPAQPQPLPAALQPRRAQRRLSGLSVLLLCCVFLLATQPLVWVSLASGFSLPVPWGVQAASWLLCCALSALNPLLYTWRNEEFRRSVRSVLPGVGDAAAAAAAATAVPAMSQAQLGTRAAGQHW

Turning to `CCCc1ccc(-c2ccc(N(C[C@H](C)N)C(=O)[C@@H]3C[C@H]3c3ccccn3)cc2)cc1`, in data set [1], the EC50 turned out to be 398 nM. `CCCc1ccc(-c2ccc(N(CCN)C(=O)[C@@H]3C[C@H]3c3ccccn3)cc2)cc1` gave a concentration for a half-maximal effect (EC50) in data set [1] of 501 nM. With `CCCc1ccc(-c2ccc(N(C[C@@H](N)[C@@H](C)OC)C(=O)[C@@H]3C[C@H]3c3ccccn3)cc2)cc1` (relative stereo), the EC50 in data set [1] is 63 nM. For the compound `COCc1ccc(-c2ccc(N(C[C@@H](N)[C@@H](C)OC)C(=O)[C@@H]3C[C@H]3c3ccccn3)cc2)cc1`, the result in data set [2] was inactive. Also, the values for the inhibition at 1 h, 10 µM in data set [3] and in data set [5] were 64% and 54%, respectively. The Activity result in data set [4] is “Dose-dependent effect”. For the same compound, in data set [6], the Ki was 4230 nM. As for `CCCc1ccc(-c2ccc(N(C[C@@H](N)Cc3ccccc3)C(=O)[C@@H]3C[C@H]3c3ccccn3)cc2)cc1`, in data set [1], the EC50 was found to be 501 nM. `CCCc1ccc(-c2ccc(N(C[C@@H](N)C(C)C)C(=O)[C@@H]3C[C@H]3c3ccccn3)cc2)cc1` had an EC50 in data set [1] of 158 nM. Compound `CCCc1ccc(-c2ccc(N(C[C@@H](N)CC(C)C)C(=O)[C@@H]3C[C@H]3c3ccccn3)cc2)cc1` gave an EC50 in data set [1] of 126 nM. In the case of `CCCc1ccc(-c2ccc(N(C[C@@H](N)c3ccccc3)C(=O)[C@@H]3C[C@H]3c3ccccn3)cc2)cc1` (relative stereo), in data set [1], the 50% effective concentration (EC50) was determined as 1260 nM. For `COc1ccc(-c2ccc(N(C[C@@H](N)[C@@H](C)OC)C(=O)[C@@H]3C[C@H]3c3ccccn3)cc2)cc1` (relative stereo), a half-maximal response in data set [1] (EC50) required 126 nM. In data set [1], `CCCc1ccc(-c2ccc(N(CC(C)(C)N)C(=O)[C@@H]3C[C@H]3c3ccccn3)cc2)cc1` (relative stereo) registered an EC50 of 316 nM. `CCCc1ccc(-c2ccc(N(C[C@@H](N)[C@@H](C)CC)C(=O)[C@@H]3C[C@H]3c3ccccn3)cc2)cc1`: in data set [7], the EC50 came to 1140 nM. In data set [8], the result was Active.
